Experiments:
[1] = Microsomal stability in human liver microsomes assessed as parent compound remaining measured after 30 mins by LC-MS/MS analysis; format: ADME, Microsome; conditions: read-out: Stability
[2] = test system: Severe acute respiratory syndrome coronavirus 2; assay: Inhibition of recombinant SARS-CoV-2 PLpro extracted from Escherichia coli BL21 (DE3) cells in presence of CHAPS detergent by microplate reader analysis
How it was run: (§1)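 SARS-CoV-2 PLpro enzymatic inhibition run with and without 1 mM CHAPS detergent; GRL0617 served as positive control.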

[3] = test system: Severe acute respiratory syndrome coronavirus 2; assay: Inhibition of recombinant SARS-CoV-2 PLpro extracted from Escherichia coli BL21 (DE3) cells in absence of CHAPS detergent by microplate reader analysis; how it was run: as §1
[4] = test system: Severe acute respiratory syndrome coronavirus 2; assay: Binding affinity to recombinant SARS-CoV-2 PLpro extracted from Escherichia coli BL21 (DE3) cells assessed as change in melting temperature at 1000 uM by DSF analysis
[5] = Selectivity ratio of CC50 for cytotoxicity against human HepG2 cells to CC50 for African green monkey Vero cells; format: toxicity, cell-based; conditions: HepG2 cells and Vero cells
[6] = Microsomal stability in mouse liver microsomes assessed as parent compound remaining measured after 30 mins by LC-MS/MS analysis; format: ADME, Microsome; conditions: read-out: Stability
[7] = Microsomal stability in rat liver microsomes assessed as parent compound remaining measured after 30 mins by LC-MS/MS analysis; format: ADME, Microsome; conditions: read-out: Stability
[8] = test system: Severe acute respiratory syndrome coronavirus 2; assay: Inhibition of recombinant SARS-CoV-2 PLpro extracted from Escherichia coli BL21 (DE3) cells in presence of 0.01% triton by microplate reader analysis
[9] = test system: Severe acute respiratory syndrome coronavirus 2; assay: Inhibition of recombinant SARS-CoV-2 PLpro extracted from Escherichia coli BL21 (DE3) cells in absence of 0.01% triton by microplate reader analysis

Structure (SMILES)	remaining at 0.5 h [1] [%]	inhibition [2]	inhibition [3]	ΔTm [4] [°C]	selectivity ratio [5]	remaining at 0.5 h [6] [%]	remaining at 0.5 h [7] [%]	inhibition [8]	inhibition [9]
COc1ccc(-c2ccc3nccc(N[C@@H]4CCNC4)c3n2)cn1	54.6	Active; Compound Is Not An Aggregator	Active; Compound Is Not An Aggregator	> 1	2	–	–	–	–
CS(=O)(=O)c1cccc(-c2ccc3nccc(N4CCNCC4)c3n2)c1	55.1	–	–	> 1	–	–	–	–	–
CN1CCC(Nc2ccnc3ccc(-c4ccc(C(=O)NCCO)nc4)nc23)CC1	95.5	–	–	> 1	–	97.3	94.2	–	–
Cn1ccc(-c2ccc3nccc(N[C@@H]4CCNC4)c3n2)cc1=O	98	–	–	> 1	2	> 99	94.3	Active; Compound Is Not An Aggregator	Active; Compound Is Not An Aggregator
CNC(=O)c1ccc(-c2ccc3nccc(NC4CCNCC4)c3n2)cn1	94.4	–	–	> 1	–	93.4	97.4	–	–

Reference: ChEMBL document CHEMBL6087445, “Discovery of Non-Covalent Inhibitors for SARS-CoV-2 PLpro: Integrating Virtual Screening, Synthesis, and Experimental Validation” (ACS Med Chem Lett, 2024)
